L929 necroptosis: L929 zVAD cell death inhibition | L929 zVAD necroptosis rescue, ATP luminescence, 24 h; with zVAD 60 µM | viability rescue, % at 10 µM | actives 0.38% (n = 220,000) | AID 1377;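 active = activation, scaled between plate controls, above about 75%, limit read from the data; inactive = activation under that limit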;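 note: 0% = zVAD with DMSO and 100% = DMSO alone without zVAD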
Pf gamet viab: P. falciparum stage V gametocyte viability inhibition. actives 0.065% (n = 150,000). P. falciparum stage V gametocytes, ATP luminescence, 24 h. inhibition, % at 10.9 µM. AID 743093;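 active = inhibition above the mean plus 3 SD of compounds within the control limits, set per campaign, cut at about 38% in these data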;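 note: 0% = DMSO wells and 100% = medium only without gametocytes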
MDM2 E3 inh: Mdm2 E3 ligase (human) inhibition. cell-based MDM2 ubiquitination luciferase reporter, 2 h; 0 = plate control, 100 = twice control, blank-subtracted. signal enhancement, % at 5 µM. actives 0.11% (n = 210,000). AID 1230;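 active = signal enhancement of 30% or more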;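 note: luminescence tracks abundance of the self-degrading MDM2-luciferase fusion protein; higher signal means inhibition of MDM2 E3 ligase activity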
Target sequence (Q00987 whole entry, looked up, the tested form may be a part): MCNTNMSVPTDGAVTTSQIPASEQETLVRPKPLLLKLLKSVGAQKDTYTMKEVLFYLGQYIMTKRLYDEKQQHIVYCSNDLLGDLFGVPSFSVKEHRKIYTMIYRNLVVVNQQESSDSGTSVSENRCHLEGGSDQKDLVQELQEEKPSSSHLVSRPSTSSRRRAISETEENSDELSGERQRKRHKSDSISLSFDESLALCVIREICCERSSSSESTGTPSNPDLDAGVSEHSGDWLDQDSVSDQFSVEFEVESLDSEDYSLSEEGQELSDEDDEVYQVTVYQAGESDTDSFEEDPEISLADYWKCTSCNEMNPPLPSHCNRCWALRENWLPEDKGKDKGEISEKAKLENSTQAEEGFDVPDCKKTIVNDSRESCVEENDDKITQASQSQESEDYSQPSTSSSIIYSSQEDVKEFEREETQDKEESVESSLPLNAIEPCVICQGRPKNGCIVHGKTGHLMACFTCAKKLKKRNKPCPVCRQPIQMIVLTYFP
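Material: Stable MDM2–luciferase fusion reporter cells | Amount: 2000 cells seeded into each well | Dosing: One concentration, 5 µM, with 0.2% DMSO | Incubation: 4 h cell settling then 2 h compound exposure, 37 °C | Measured by: Luciferase luminescence | Read-out basis: % enhancement relative to plate controls after blank subtraction | Benchmarks: Control and blank well means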
TNF necrop inh: TNF-alpha cell death inhibition in Jurkat FADD-/- cells; Jurkat FADD-/- TNF necroptosis rescue, ATP luminescence, 24 h; 0 = TNF only, 100 = no-TNF cells; activation (protection from cell death), % at 10 µM; actives 0.068% (n = 220,000); AID 463075;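 active = activation, meaning protection from cell death, of at least 50% relative to plate controls; inactive = activation below 50%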;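 note: necroptosis triggered by 40 ng/mL TNF-alpha added together with compound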
Wee1 stabilizer: blocks degradation of human Wee1 kinase | actives 1.2% (n = 220,000) | P30291 | reporter increase, % at 5 µM | HeLa Luc-Wee1K328M stability, luciferase luminescence; 100% = proteasome inhibitor MG132 effect | AID 1321;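 active = activation above the mean of all tested compounds plus 3 SD, set per screening run, cut at about 8.8% in these data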;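 note: cells exposed to compound for 20 h before luminescence read; 0% = DMSO alone and 100% = MG132 at 30 µM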
The depositor's hits bear a star. Only some compounds are listed: those with a hit (about 1.6% of all), similar ones and a draw of the others.

How did C#CC[N+]1(CC#Cc2ccccc2)CCOCC1 do in these assays?
L929 necroptosis: 1; Pf gamet viab: -2; TNF necrop inh: 0; Wee1 stabilizer: 0

Results for CC(=O)C1=C(O)C(=O)N(c2ccc(Br)cn2)C1c1ccc(F)cc1 (centres undefined) ?
L929 necroptosis: 2; Pf gamet viab: 0; MDM2 E3 inh: -5; TNF necrop inh: 0; Wee1 stabilizer: 11*

What do the screens show for `Fc1ccc(N2CCN(c3nc(CN4CCOCC4)nc4scc(-c5ccccc5)c34)CC2)cc1`?
L929 necroptosis: 1; Pf gamet viab: 24; MDM2 E3 inh: -19; TNF necrop inh: 1; Wee1 stabilizer: 6

Results for COC(=O)c1ccc(CSc2ncnc3c2nnn3-c2ccc(OC)cc2)o1 ?
L929 necroptosis: 0; MDM2 E3 inh: 4; TNF necrop inh: -1; Wee1 stabilizer: 12*

How did COc1ccc(NC(=O)NC23CC4CC(CC(C4)C2)C3)cc1OC do in these assays?
L929 necroptosis: 0; MDM2 E3 inh: -2; TNF necrop inh: -2; Wee1 stabilizer: 2

How did COc1cc(OC)cc(-c2c(C#Cc3ccsc3)c3cc(-c4ccc(N(C)C)nc4)ccc3n2C)c1 do in these assays?
Pf gamet viab: 7

What do the screens show for `CCCC(C(=O)NC(C)(C)C)N(CC1CCCO1)C(=O)c1snc(C(N)=O)c1N` (centres undefined)?
L929 necroptosis: 0; Pf gamet viab: 21; MDM2 E3 inh: -6; TNF necrop inh: 2; Wee1 stabilizer: 9.4*

How did CCOC(=O)c1c(-c2ccccc2)nnn1-c1nc(OC)nc(N2CCOCC2)n1 do in these assays?
L929 necroptosis: 0; TNF necrop inh: -1; Wee1 stabilizer: -2

How did O=c1c2ccccc2cnn1-c1nc2ccccc2[nH]1 do in these assays?
L929 necroptosis: -2; Pf gamet viab: 47*; MDM2 E3 inh: -85; TNF necrop inh: -13; Wee1 stabilizer: -4

What do the screens show for `Cn1nnc2c[n+](CC(=O)c3ccc(Cl)cc3)cc(Br)c21`?
L929 necroptosis: -1; Pf gamet viab: -5; MDM2 E3 inh: 1; TNF necrop inh: -19; Wee1 stabilizer: -1

How did O=C(c1cc2ccccc2oc1=O)N(c1ccccc1)C1C=CS(=O)(=O)C1 (centres undefined) do in these assays?
L929 necroptosis: 0; Pf gamet viab: -9; MDM2 E3 inh: 0; TNF necrop inh: 8; Wee1 stabilizer: -2

Results for CC(=O)Nc1ccc(S(=O)(=O)Nc2ccc(S(=O)(=O)N3CCCC3)cc2)cc1 ?
L929 necroptosis: 1; Pf gamet viab: 0; MDM2 E3 inh: 1; TNF necrop inh: 0; Wee1 stabilizer: 9.2*

What do the screens show for `COCCn1c(-c2ccccc2)nc2ccccc21`?
Pf gamet viab: -24; MDM2 E3 inh: -9; TNF necrop inh: -1; Wee1 stabilizer: 1

What do the screens show for `O=C(CCC(=O)c1cccs1)Nc1ccc(N2CCCCC2)cc1`?
L929 necroptosis: 3; Pf gamet viab: -23; MDM2 E3 inh: -27; TNF necrop inh: 3; Wee1 stabilizer: 0

Results for Cc1ccc(C(C(=O)NCc2ccco2)N(C(=O)Cn2nnc3ccccc32)c2ccccc2)o1 (centres undefined) ?
L929 necroptosis: 0; Pf gamet viab: -1; MDM2 E3 inh: -14; TNF necrop inh: 0; Wee1 stabilizer: 5

What do the screens show for `Cc1cccc(C(=O)N2CCN(Cc3ccc4c(c3)OCO4)CC2)c1`?
L929 necroptosis: -1; MDM2 E3 inh: -13; TNF necrop inh: 0; Wee1 stabilizer: 9.3*

How did CSc1ccc(C2(O)Cc3cccc[n+]3C2c2ccccc2)cc1 (centres undefined) do in these assays?
L929 necroptosis: 0; Pf gamet viab: 3; MDM2 E3 inh: 1; TNF necrop inh: 1; Wee1 stabilizer: -1

What do the screens show for `N#Cc1ccc(NCC(=O)Nc2ccc3c(c2)OCCO3)cc1`?
L929 necroptosis: 66; Pf gamet viab: -13; MDM2 E3 inh: 0; TNF necrop inh: 2; Wee1 stabilizer: -5

What do the screens show for `Cc1nn(CCCC(=O)NCc2ccccc2)c(C)c1[N+](=O)[O-]`?
L929 necroptosis: 0; Pf gamet viab: 3; MDM2 E3 inh: 40*; TNF necrop inh: 0; Wee1 stabilizer: 1

How did CCOc1ccc(S(=O)(=O)N2CCCC2)cc1 do in these assays?
L929 necroptosis: 1; Pf gamet viab: 40*; MDM2 E3 inh: -12; TNF necrop inh: 0; Wee1 stabilizer: 0

Results for Clc1ccc(-c2cn3c(n2)CCC3)cc1 ?
L929 necroptosis: 1; Pf gamet viab: -15; MDM2 E3 inh: -2; TNF necrop inh: -1; Wee1 stabilizer: 9.4*

How did Cn1c(SCC(=O)NCC2CCCO2)nnc1-c1ccc(S(=O)(=O)N2CCCC2)cc1 (centres undefined) do in these assays?
L929 necroptosis: 3; Pf gamet viab: -7; MDM2 E3 inh: 1; TNF necrop inh: 0; Wee1 stabilizer: 3

What do the screens show for `O=C1c2ccccc2C(=O)C1c1ccnc2ccccc12`?
L929 necroptosis: 66; MDM2 E3 inh: -74; TNF necrop inh: 1; Wee1 stabilizer: 11*

Results for COc1cccc(CSc2nc3ccccc3[nH]2)c1 ?
L929 necroptosis: 0; MDM2 E3 inh: -10; TNF necrop inh: 1; Wee1 stabilizer: 9.0*

What do the screens show for `CC(=O)OC1CCC(OC(C)=O)c2c1n([O-])c(C)c(C)[n+]2=O` (centres undefined)?
L929 necroptosis: 0; MDM2 E3 inh: -40; TNF necrop inh: 0; Wee1 stabilizer: 11*

What do the screens show for `N#CC[n+]1cc(-c2ccc(Cl)cc2)n2c1CCC2`?
L929 necroptosis: 0; Pf gamet viab: -4; MDM2 E3 inh: -4; TNF necrop inh: -2; Wee1 stabilizer: 8.9*

What do the screens show for `CC(C)C(=O)NC(=S)Nc1ccccc1C(=O)NC1CCCCC1`?
Pf gamet viab: 52*; MDM2 E3 inh: -6; TNF necrop inh: 4; Wee1 stabilizer: 1

How did COc1cccc(NC(=O)CSC2=C(C#N)C(c3ccco3)C3=C(CCCC3=O)N2)c1 (centres undefined) do in these assays?
L929 necroptosis: 1; MDM2 E3 inh: -9; TNF necrop inh: -6; Wee1 stabilizer: 10*

Results for CCOc1cc(/C=C2\SC(=O)N(c3ccc(O)cc3)C2=O)ccc1O ?
L929 necroptosis: 1; Pf gamet viab: 14; MDM2 E3 inh: 4; TNF necrop inh: 3; Wee1 stabilizer: 1

Results for O=C(CCCn1c(=O)c2ccccc2n(Cc2cccc(F)c2)c1=O)NC1CCN(Cc2ccccc2)CC1 ?
L929 necroptosis: -1; Pf gamet viab: -7; MDM2 E3 inh: 0; TNF necrop inh: 0; Wee1 stabilizer: 0

Results for C/C(=N\NC(=O)CN1CCN(S(=O)(=O)c2ccc(C)cc2)CC1)c1ccc(O)cc1 ?
L929 necroptosis: -1; Pf gamet viab: 23; MDM2 E3 inh: -2; TNF necrop inh: 0; Wee1 stabilizer: 4

How did Cn1cc(-c2nnc(-c3ccccc3)o2)c2ccccc21 do in these assays?
L929 necroptosis: 1; MDM2 E3 inh: -43; TNF necrop inh: -1; Wee1 stabilizer: 10*

From PubChem BioAssay
